In ChEMBL document CHEMBL1156534, “Hemopressin is an inverse agonist of CB1 cannabinoid receptors” (Proc Natl Acad Sci U S A, 2007) one finds Activity data, which are given here for 1 molecule.

Active and inactive are the calls of the source. No cut-off for these calls is given here.

Holding throughout (type): functional, cell-based
Assay [1] deals with Cannabinoid receptor 2 (Homo sapiens) (UniProt P34972). The assay is described as follows: Antagonist activity at CB2 receptor expressed in SKNSH cells assessed as blockade of Hu210-induced increase in antibody recognition at 100 nM by ELISA relative to control. Further details: scale not given: the % may be the effect or the level left.
Cannabinoid receptor 2 (Homo sapiens), sequence (P34972 whole entry): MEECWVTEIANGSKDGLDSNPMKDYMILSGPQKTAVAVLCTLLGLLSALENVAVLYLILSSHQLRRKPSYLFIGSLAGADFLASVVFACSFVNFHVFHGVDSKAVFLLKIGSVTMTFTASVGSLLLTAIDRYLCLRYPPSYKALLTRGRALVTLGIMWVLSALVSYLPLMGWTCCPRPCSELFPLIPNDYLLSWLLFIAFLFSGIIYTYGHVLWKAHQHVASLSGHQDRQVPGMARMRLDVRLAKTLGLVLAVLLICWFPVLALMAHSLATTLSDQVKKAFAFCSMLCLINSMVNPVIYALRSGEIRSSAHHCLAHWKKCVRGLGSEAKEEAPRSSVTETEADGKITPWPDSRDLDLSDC
The target of assay [2] is Mu-type opioid receptor (Homo sapiens) (UniProt P35372). The assay is described as follows: Antagonist activity at mu opioid receptor expressed in SKNSH cells at 100 nM by ELISA relative to control. Further details: scale not given: the % may be the effect or the level left.
Mu-type opioid receptor (Homo sapiens), sequence (P35372 whole entry): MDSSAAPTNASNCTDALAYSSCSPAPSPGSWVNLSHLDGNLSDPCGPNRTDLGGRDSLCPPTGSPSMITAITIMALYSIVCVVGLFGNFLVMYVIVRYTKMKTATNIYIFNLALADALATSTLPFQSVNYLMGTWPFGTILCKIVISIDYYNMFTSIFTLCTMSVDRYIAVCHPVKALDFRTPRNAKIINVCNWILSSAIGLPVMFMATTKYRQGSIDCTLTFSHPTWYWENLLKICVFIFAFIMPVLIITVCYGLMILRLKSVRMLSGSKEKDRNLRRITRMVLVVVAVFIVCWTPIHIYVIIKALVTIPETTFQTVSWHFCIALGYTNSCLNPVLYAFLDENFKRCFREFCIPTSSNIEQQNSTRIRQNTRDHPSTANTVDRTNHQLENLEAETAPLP
Assay [3] has as its target Cannabinoid receptor 1 (Homo sapiens) (UniProt P21554). The assay is described as follows: Antagonist activity at CB1 receptor expressed in Neuro 2A cells assessed as blockade of Hu210-mediated increase in number of neurite outgrowth at 10 uM after 16 hrs. The essentials: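 Neuro 2A cells transfected with Flag-tagged CB1 or CB2 were exposed 16 h in 0.1% FBS medium to 100 nM Hu-210 with or without 10 μM peptide. The percentage of cells extending neurites was scored and normalized to untreated cells (100%). Mean ± SE of triplicate experiments.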

Assay [4] concerns the target Cannabinoid receptor 2 (Homo sapiens) (UniProt P34972). The assay is described as follows: Antagonist activity at CB2 receptor expressed in HEK293 cells assessed as blockade of Hu210-mediated decrease in secreted alkaline phosphatase activity at 1 uM after 6 hrs relative to control. In short, it runs like this:
(§1)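 HEK-293 cells transiently co-transfected with pCRE-SeAP and a Flag-tagged receptor, 30,000 cells/well on poly-L-lysine. They were serum-starved 16–18 h, then exposed 6 h in serum-free medium to 10 μM forskolin (omitted for β2) plus the receptor agonist (100 nM), with or without peptide (1 μM). Heat-treated supernatant SeAP was read by CSPD chemiluminescence. Mean ± SEM, n = 6.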

Assay [5] addresses Cannabinoid receptor 1 (Homo sapiens) (UniProt P21554). Briefly: Antagonist activity at CB1 receptor expressed in SKNSH cells at 100 nM by ELISA relative to control. Further details: scale not given: the % may be the effect or the level left.
Assay [6] has as its target T1, Type-1 angiotensin II receptor (Homo sapiens) (UniProt P30556).
T1 sequence (whole entry): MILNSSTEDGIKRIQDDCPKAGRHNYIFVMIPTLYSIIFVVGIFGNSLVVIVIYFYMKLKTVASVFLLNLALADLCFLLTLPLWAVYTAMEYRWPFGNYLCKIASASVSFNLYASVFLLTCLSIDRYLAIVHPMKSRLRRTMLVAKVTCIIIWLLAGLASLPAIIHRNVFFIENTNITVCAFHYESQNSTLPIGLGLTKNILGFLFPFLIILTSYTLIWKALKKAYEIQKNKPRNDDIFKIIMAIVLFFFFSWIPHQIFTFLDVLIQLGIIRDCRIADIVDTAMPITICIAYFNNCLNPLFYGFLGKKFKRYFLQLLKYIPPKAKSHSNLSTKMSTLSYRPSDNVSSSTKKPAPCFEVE
The assay is described as follows: Antagonist activity at AT1 angiotensin receptor expressed in HEK293 cells assessed as blockade of angiotensin 2-mediated decrease in secreted alkaline phosphatase activity at 1 uM after 6 hrs relative to control. The essentials: as §1

In assay [7] the target is T2, Alpha-2A adrenergic receptor (Homo sapiens) (UniProt P08913).
T2 sequence (whole entry): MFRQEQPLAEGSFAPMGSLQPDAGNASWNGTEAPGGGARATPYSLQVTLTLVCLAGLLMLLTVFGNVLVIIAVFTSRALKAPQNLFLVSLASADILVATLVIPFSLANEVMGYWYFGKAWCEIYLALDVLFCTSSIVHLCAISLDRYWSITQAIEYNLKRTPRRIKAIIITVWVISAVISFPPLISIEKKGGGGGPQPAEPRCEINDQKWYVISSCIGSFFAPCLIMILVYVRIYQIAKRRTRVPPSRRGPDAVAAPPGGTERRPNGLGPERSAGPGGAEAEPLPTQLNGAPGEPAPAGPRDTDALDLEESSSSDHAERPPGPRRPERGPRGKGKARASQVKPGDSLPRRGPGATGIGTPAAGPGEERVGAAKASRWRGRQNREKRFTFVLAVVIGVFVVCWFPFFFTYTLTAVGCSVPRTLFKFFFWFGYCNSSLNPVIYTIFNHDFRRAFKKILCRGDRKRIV
The assay is described as follows: Antagonist activity at alpha2A adrenergic receptor expressed in HEK293 cells assessed as blockade of secreted alkaline phosphatase activity at 1 uM after 6 hrs relative to control. In short, it runs like this: as §1

Cannabinoid receptor 1 (Homo sapiens), sequence (P21554 whole entry): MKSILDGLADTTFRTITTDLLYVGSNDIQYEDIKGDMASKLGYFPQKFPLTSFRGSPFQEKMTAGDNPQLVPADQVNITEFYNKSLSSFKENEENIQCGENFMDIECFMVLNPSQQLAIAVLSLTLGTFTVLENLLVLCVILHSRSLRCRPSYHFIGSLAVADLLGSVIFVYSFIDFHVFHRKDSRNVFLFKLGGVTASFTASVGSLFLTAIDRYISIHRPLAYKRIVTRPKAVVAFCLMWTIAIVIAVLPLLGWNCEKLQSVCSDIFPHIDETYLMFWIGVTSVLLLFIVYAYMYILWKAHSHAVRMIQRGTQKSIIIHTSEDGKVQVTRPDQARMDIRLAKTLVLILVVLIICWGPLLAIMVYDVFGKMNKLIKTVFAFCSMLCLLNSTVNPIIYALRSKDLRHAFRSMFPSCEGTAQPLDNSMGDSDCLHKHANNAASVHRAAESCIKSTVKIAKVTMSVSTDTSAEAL

On to `CC(C)C[C@H](NC(=O)[C@H](Cc1ccccc1)NC(=O)[C@H](CCCCN)NC(=O)[C@H](Cc1ccccc1)NC(=O)[C@H](CC(N)=O)NC(=O)[C@@H](NC(=O)[C@@H]1CCCN1)C(C)C)C(=O)N[C@@H](CO)C(=O)N[C@@H](Cc1cnc[nH]1)C(=O)O` [HEMOPRESSIN], for which the Activity in assay [1] amounted to 108%; in assay [2], 106%; in assay [4], 0.85; in assay [5] it was 72%; in assay [6] it was 1.02; in assay [7], 0.92. Moreover, the outcome in assay [3] was Active.
